The record followed here is ChEMBL document CHEMBL1132419 (J Med Chem, 1999).

One may read the IC50 as the concentration needed to halve the response being measured. A high value points to weaker potency in that assay. The term ED50 denotes the dose at which the effect has come halfway, by size or by number of responders. A lower ED50 goes with greater potency.

One assay concerns Plasmodium falciparum. The experiment in a line: Antimalarial activity against chloroquine-sensitive Plasmodium falciparum NF54. The format is functional, organism-based.
In assay [1] the test system is Mus musculus. The experiment in a line: In vivo antimalarial activity against Plasmodium berghei N on subcutaneous administration. The class given is functional. The conditions noted are these: sc. In short, it runs like this: (§1)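 Mice, 5 per dose group, given 1, 3, 10 or 30 mg/kg once daily for 4 days by the route stated; ED values derived from the four-dose series.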

The subject of assay [2] is Mus musculus. The experiment in a line: In vivo antimalarial activity against Plasmodium berghei N on oral administration. The format is functional. A digest of the protocol:
as §1

Another assay deals with Plasmodium berghei. The experiment in a line: Antimalarial activity against Plasmodium berghei N. The conditions noted are these: Mus musculus.

For the compound `Cc1ccc([C@@H]2O[C@@H]3OC4(C)CC[C@H]5[C@H](C)CC[C@@H]([C@H]2C)[C@@]35OO4)o1` (single isomer, unassigned), the IC50 in the assay with Plasmodium falciparum worked out at 5.2 nM. Besides, in the assay on Mus musculus [1], the ED50 turned out to be 0.9 mg/kg and the ED90 is 2 mg/kg. In the assay on Mus musculus [2], this compound came in with an ED50 of 15.5 mg/kg and an ED90 of 43 mg/kg.
For `CCc1ccc([C@@H]2O[C@@H]3OC4(C)CC[C@H]5[C@H](C)CC[C@@H]([C@H]2C)[C@@]35OO4)o1` (single isomer, unassigned), the IC50 in the assay on Plasmodium falciparum amounted to 8.6 nM.
In the case of `CCN(CC)CCCC(C)Nc1ccnc2cc(Cl)ccc12` (stereo unspecified) [CHLOROQUINE], the ED90 in the assay on Mus musculus [1] was found to be 3.1 mg/kg.
For `COc1ccc2cc([C@@H]3O[C@@H]4OC5(C)CC[C@H]6[C@H](C)CC[C@@H]([C@H]3C)[C@@]46OO5)c(OC)cc2c1` (single isomer, unassigned), the IC50 with Plasmodium falciparum turned out to be 9 nM.
The same measure, in the same setting: next, `C[C@H]1[C@H](c2cccn2Cc2ccco2)O[C@@H]2OC3(C)CC[C@H]4[C@H](C)CC[C@@H]1[C@@]24OO3` (single isomer, unassigned): 9.4 nM.
Consider `C[C@@H]1CC[C@H]2[C@@H](C)C(=O)O[C@@H]3O[C@@]4(C)CC[C@@H]1[C@]32OO4` [ARTEMISININ], for which, in the assay on Mus musculus [1], the ED50 was determined as 3 mg/kg and the ED90 amounted to 8.5 mg/kg.
As for `C[C@H]1[C@H](c2cccn2Cc2ccccc2)O[C@@H]2OC3(C)CC[C@H]4[C@H](C)CC[C@@H]1[C@@]24OO3` (single isomer, unassigned), half-maximal inhibition in the assay with Plasmodium falciparum (IC50) required 16 nM.
The same measure, in the same setting: next, `C[C@H]1[C@H](c2cn(C)c3ccccc23)O[C@@H]2OC3(C)CC[C@H]4[C@H](C)CC[C@@H]1[C@@]24OO3` (single isomer, unassigned): 4 nM; `C[C@H]1[C@H](c2cccs2)O[C@@H]2OC3(C)CC[C@H]4[C@H](C)CC[C@@H]1[C@@]24OO3` (single isomer, unassigned): 5.1 nM.
For `C[C@H]1[C@H](c2cccn2C)O[C@@H]2OC3(C)CC[C@H]4[C@H](C)CC[C@@H]1[C@@]24OO3` (single isomer, unassigned), the IC50 in the assay with Plasmodium falciparum was determined as 4.6 nM. In the assay on Mus musculus [1], this compound returned an ED50 of 0.7 mg/kg and an ED90 of 1.2 mg/kg. In the assay on Mus musculus [2], this compound came in with an ED90 of 8.5 mg/kg.
For the compound `COc1ccc([C@@H]2O[C@@H]3OC4(C)CC[C@H]5[C@H](C)CC[C@@H]([C@H]2C)[C@@]35OO4)c(OC)c1` (single isomer, unassigned), 4.2 nM corresponded to half-maximal inhibition with Plasmodium falciparum (IC50).
In the case of `C[C@H]1[C@H](c2ccco2)O[C@@H]2OC3(C)CC[C@H]4[C@H](C)CC[C@@H]1[C@@]24OO3` (single isomer, unassigned), the concentration for half-maximal inhibition (IC50) in the assay with Plasmodium falciparum came to 1.4 nM. The ED90 in the assay with Mus musculus [1] stood at 2 mg/kg; with Mus musculus [2], 24 mg/kg.
`C[C@H]1[C@H](c2ccc(C(C)(C)C)o2)O[C@@H]2OC3(C)CC[C@H]4[C@H](C)CC[C@@H]1[C@@]24OO3` (single isomer, unassigned): the IC50 in the assay with Plasmodium falciparum came out at 10 nM.
On the same count and under the same terms, next, `CCOC(=O)Cn1cccc1[C@@H]1O[C@@H]2OC3(C)CC[C@H]4[C@H](C)CC[C@@H]([C@H]1C)[C@@]24OO3` (single isomer, unassigned): 9.1 nM; `CSc1ccc(C#[C][Al]([CH3])[CH2][C@@H]2O[C@@H]3O[C@]4(C)CC[C@H]5[C@H](C)CC[C@@H]([C@H]2C)[C@@]35OO4)cc1`: 8.4 nM; `C=CCOc1ccc([C@@H]2O[C@@H]3OC4(C)CC[C@H]5[C@H](C)CC[C@@H]([C@H]2C)[C@@]35OO4)c(OCC=C)c1` (single isomer, unassigned): 6.6 nM.
`C[C@H]1[C@H]([CH2][Al]([CH3])[C]#Cc2ccc(F)cc2)O[C@@H]2O[C@]3(C)CC[C@H]4[C@H](C)CC[C@@H]1[C@@]24OO3`: the IC50 with Plasmodium falciparum amounted to 8.3 nM.
Consider `CCO[C@H]1O[C@@H]2O[C@@]3(C)CC[C@H]4[C@H](C)CC[C@@H]([C@H]1C)[C@@]24OO3` [ARTEMOTIL], for which, in the assay on Mus musculus [1], the ED50 was found to be 0.3 mg/kg and the ED90 turned out to be 0.5 mg/kg. In the assay with Plasmodium berghei, this compound yielded an ED50 of 0.3 mg/kg.
Turning to `COc1cc(OC)c([C@@H]2O[C@@H]3OC4(C)CC[C@H]5[C@H](C)CC[C@@H]([C@H]2C)[C@@]35OO4)c(OC)c1` (single isomer, unassigned), in the assay with Plasmodium falciparum, inhibition was half-maximal at 7.8 nM (IC50).
